Shown are actives, neighbours in structure and some others; about 2.6% of the full set was active somewhere.
CHT allo act = CHT positive allosteric modulators, primary screen, cell-based, membrane potential dye, choline EC20 | High affinity choline transporter 1 (Homo sapiens), Q9GZV3 | CHT-expressing cells; stronger effect = higher value; LV-AA mutant CHT in HEK293 cells | B-score at 10 µM | 310,000 compounds, 0.49% hits | AID 488977, 2010;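 active = initial fluorescence not abnormally high and integrated response B-score, plate-corrected, over 3 SD above library mean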
Rad51 HR inh = human RAD51 strand exchange inhibitors, primary screen, biochemical, fluorescence. hRad51 DNA strand exchange, fluorescence dequenching. 200,000 compounds, 0.085% hits. DNA repair protein RAD51 homolog 1 (Homo sapiens), Q06609. inhibition, % at 10 µM;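 active = inhibition above 40% at the single screening dose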
Target sequence (Q06609 whole entry, looked up): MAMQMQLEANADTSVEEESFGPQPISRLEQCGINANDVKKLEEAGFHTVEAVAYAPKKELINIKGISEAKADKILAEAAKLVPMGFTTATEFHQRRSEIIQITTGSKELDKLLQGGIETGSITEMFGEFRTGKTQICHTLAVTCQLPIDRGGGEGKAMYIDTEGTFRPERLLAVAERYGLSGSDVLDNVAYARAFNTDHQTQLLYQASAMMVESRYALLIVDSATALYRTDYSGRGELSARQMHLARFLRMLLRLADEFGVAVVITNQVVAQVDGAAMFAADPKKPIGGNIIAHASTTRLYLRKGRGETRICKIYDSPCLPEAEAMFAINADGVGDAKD
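Read-out basis: percent inhibition relative to plate controls and blanks / Assay system: human Rad51 nucleoprotein filaments preassembled on unlabelled ssDNA / Timing: filaments 15 min 37 °C, then compound 30 min / Control set: per-plate controls and blanks / Technique: fluorescence dequenching at 485/520 nm / Compound: 10 µM final, single point / Also added: Fluorescein- and BHQ1-tagged 47-mer duplex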
CHT block = inhibitors of human choline transporter CHT; High affinity choline transporter 1 (Homo sapiens), Q9GZV3; CHT-expressing cells, membrane potential dye, choline response; stronger effect = lower value; B-score at 10 µM; 310,000 compounds, 0.86% hits; AID 488975, 2010;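 active = B-score over 3 SD under the library average, and starting fluorescence ratio not unusually high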;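 note: choline stimulus applied at its EC90 after an EC20 pre-addition; B-score computed on integrated fluorescence ratio after choline addition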
KCC2 mod = KCC2 cotransporter modulators, thallium flux, primary screen, cell-based, HEK293 KCC2, FluoZin-2 fluorescence, MLSMR; B-score of Tl+ flux slope (higher = more flux/activation; lower = inhibition) at 10 µM; 190,000 compounds, 2.2% hits; AID 1456, 2008; KCC2 cells, thallium flux FluoZin-2 fluorescence; Solute carrier family 12 member 5 (Homo sapiens), Q9H2X9;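 active = thallium flux slope and its plate-corrected score both differing from the plate sample mean at a set confidence after two filtering rounds, in either direction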;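 note: slope of fluorescence scaled to starting intensity during 10 to 20 s after thallium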
CHT block conf = CHT inhibitors, confirmation, cell-based, membrane potential dye, duplicate; 2,400 compounds, 70% hits; AID 493221, 2011; CHT activity remaining % of control (stronger effect = lower value), % at 10 µM; CHT-expressing cells, choline membrane potential dye; LV-to-AA substituted CHT, HEK293 cells; shares compounds with CHT block;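 active = choline transporter activity left, mean of duplicates at 10 µM, below buffer-only control mean minus 3 SD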;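 note: depolarization triggered by choline at its EC90 following an EC20 pre-addition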
HEK293 CHT ctr = membrane potential effects in parental HEK293, counter-screen for CHT inhibitor project, cell-based, membrane potential dye; shares compounds with CHT block; choline response; active = decrease or increase beyond buffer ±3SD; membrane potential ratio readout (active if shifted either direction beyond buffer ±3SD; no single direction) at 10 µM; 2,400 compounds, 4% hits; AID 493222, 2011;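 note: parental cells lack the transporter so any hit is non-specific; ratio is peak minus trough fluorescence over baseline after EC90 choline challenge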
Large screens that a line does not name were inactive (follow-up assays come after a bar, where shown).

COC(=O)Cn1ccc(-c2ccc(Cl)cc2)c(C#N)c1=O	none
Cc1ccc(C)c(N(C(=O)c2ccco2)C(C(=O)NC2CCCC2)c2ccco2)c1 (stereo unspecified)	none (no result: Rad51 HR inh, KCC2 mod)
Cc1[nH]c(C)c(S(=O)(=O)N2CCN(c3cccc(Cl)c3)CC2)c1C(=O)N1CCCCC1	none (no result: Rad51 HR inh, KCC2 mod)
CCOc1ccc(Nc2nc(N)c3ccccc3n2)cc1	CHT block -5.8 (no result: Rad51 HR inh, KCC2 mod) | CHT block conf 48% | HEK293 CHT ctr inactive
Cc1ccc(C(=O)/C=C/C(=O)O)cc1	CHT block -5.8 | CHT block conf 26% | HEK293 CHT ctr inactive
COc1ccccc1N1CCN(C(=O)c2ccc3c(c2)CCN3S(C)(=O)=O)CC1	none (no result: Rad51 HR inh, KCC2 mod)
Cc1ccc(NC(=O)CCc2c(C)nn(-c3ccc(N4CCCCC4)nn3)c2C)cc1	none (no result: Rad51 HR inh, KCC2 mod)
CC(OC(=O)c1snc(C(=O)NC2CCCCC2)c1N)C(=O)NC1CCCCC1 (stereo unspecified)	none
Cc1ccc(CNC(=O)CS(=O)(=O)Cc2nc(-c3ccccc3F)oc2C)cc1	none (no result: Rad51 HR inh, KCC2 mod)
CCOC(=O)C1CCN(C(=O)COc2cc(C)c(Br)cc2C)CC1	CHT block -6.5 | CHT block conf inactive | HEK293 CHT ctr inactive
CC(NC(=O)c1cccs1)C(S)c1ccccc1 (stereo unspecified)	none (no result: Rad51 HR inh, KCC2 mod)
COc1cc(SC)ccc1C(=O)NC1CCCCC1	CHT block -6.2 | CHT block conf inactive | HEK293 CHT ctr inactive
Cc1cc(C)cc(NC(=O)CCc2c(C)nn(-c3ccc(N4CCCCC4)nn3)c2C)c1	none (no result: Rad51 HR inh, KCC2 mod) | CHT block conf inactive | HEK293 CHT ctr inactive
Cc1ccc(Nc2cc(C(=O)NCCCN3CCOCC3)c3ccccc3n2)cc1C	none (no result: Rad51 HR inh, KCC2 mod) | CHT block conf 62% | HEK293 CHT ctr inactive
Cn1c(=O)[nH]c(=O)c2c1nc(N1CCN(Cc3ccccc3)CC1)n2CCCc1ccccc1	none
Cc1ccc(Nc2nc(N)c3ccccc3n2)cc1Cl	none (no result: Rad51 HR inh, KCC2 mod)
Cc1ccn2c(NC3CCCC3)c(-c3ccccn3)nc2c1	none
O=C(Cc1ccc(O)cc1)NCCNC(=S)NCc1ccccc1	none
COc1cc2c(cc1OC)-c1cc(NC3CCCCCC3)nc(=O)n1CC2	CHT block -5.1 | CHT block conf 23% | HEK293 CHT ctr inactive
CC1CCc2c(sc3ncnc(SCC(=O)Nc4ccc(C(=O)O)cc4)c23)C1 (stereo unspecified)	none (no result: Rad51 HR inh, KCC2 mod)
CC(=O)/C(=N/Nc1ccccc1)Sc1nnc(C(O)c2ccccc2)n1-c1ccccc1 (stereo unspecified)	CHT block -5 | CHT block conf inactive | HEK293 CHT ctr inactive
COc1cc2c(cc1OC)-c1cc(N3CCc4ccccc43)nc(=O)n1CC2	none
CCC(=O)[C@@]1(C)[C@H](C)C[C@H]2[C@@H]3CCC4=CC(=O)C=C[C@]4(C)[C@H]3[C@@H](O)C[C@@]21C	none (no result: Rad51 HR inh, KCC2 mod)
S=c1nc[nH]c2c1[nH]c1ccc(Cl)cc12	none
COc1cccc(OC)c1OCCCCCc1c(C)n[nH]c1C	CHT block -6.5 (no result: KCC2 mod) | CHT block conf 45% | HEK293 CHT ctr inactive
Fc1ccccc1COc1ccc(C(=S)N2CCCC2)cc1	none (no result: Rad51 HR inh, KCC2 mod)
CCCc1cc(O)c2c(C)cc(=O)oc2c1	CHT block -7.6 | CHT block conf 48% | HEK293 CHT ctr inactive
N#C/C(=N\Nc1cccc([N+](=O)[O-])c1)C(=O)c1ccc(Br)cc1	CHT block -10, KCC2 mod -6.8 | CHT block conf 63% | HEK293 CHT ctr inactive
COc1cc(C)ccc1OCc1cc(C(=O)N(Cc2nccn2C)C(C)C)no1	none (no result: Rad51 HR inh, KCC2 mod)
Cc1ccc(NC(=O)c2ccc(Cn3cc([N+](=O)[O-])cn3)cc2)c(C)c1	CHT block -5.2 | CHT block conf 42% | HEK293 CHT ctr inactive
COc1ccc(CN2CCN(C(C)C)C(CCO)C2)cc1Cn1cccn1 (stereo unspecified)	CHT block -12 (no result: KCC2 mod) | CHT block conf 6.3% | HEK293 CHT ctr inactive
Cc1cccc(C(=O)Nc2cccc(OCC(=O)O)c2)c1	CHT block -5 (no result: Rad51 HR inh) | CHT block conf 57% | HEK293 CHT ctr inactive
CCOC(=O)c1ccc(NC(=O)C(=O)NCc2ccccn2)cc1	none (no result: Rad51 HR inh)
COC(=O)CNC(c1ccccc1)c1cc(Br)ccc1NS(=O)(=O)c1ccc(C)cc1 (stereo unspecified)	none (no result: Rad51 HR inh)
CC(C)C1=CC2=CCC3C(C)(C(=O)O)CCCC3(C)C2CC1 (stereo not drawn) (tested in a mixture with another compound)	none (no result: Rad51 HR inh, KCC2 mod)
CCCCc1cc(=O)oc2cc(O)cc(O)c12	CHT block -7.9 (no result: Rad51 HR inh) | CHT block conf 40% | HEK293 CHT ctr inactive
COc1cc(CCCN2C(=O)C(=O)NC[C@H]2Cc2cccc3ccccc23)cc(OC)c1OC	CHT block -5.1 (no result: KCC2 mod) | CHT block conf 45% | HEK293 CHT ctr inactive
COc1ccccc1C1CCN(Cc2ccc(C)cc2)CC1	none (no result: Rad51 HR inh, KCC2 mod)
Cc1cc(C)cc(CC(Cc2nc3ccccc3[nH]2)c2nc3ccccc3[nH]2)c1 (stereo unspecified)	CHT block -8.7 (no result: KCC2 mod) | CHT block conf 54% | HEK293 CHT ctr inactive
Cc1c(O)ccc(/C(Cc2ccc3ccccc3n2)=N\N)c1O	CHT block -5.9 | CHT block conf 56% | HEK293 CHT ctr inactive
Cc1ccc(N2C(=O)N(CC(=O)Nc3c(C)cc(C)cc3Cl)C(=O)C2C)cc1 (stereo unspecified)	CHT block -5 (no result: Rad51 HR inh, KCC2 mod) | CHT block conf inactive | HEK293 CHT ctr inactive
O=S(=O)(Nc1nc2ccccc2nc1NCC1CCCO1)c1cc(Cl)ccc1Cl (stereo unspecified)	CHT block -5.6 | CHT block conf 45% | HEK293 CHT ctr inactive
COCCNCC(=O)C12CC3CC(CC(C3)C1)C2	none
C1=C2C[N+]3(CCCC3)CC2Cc2ccc3ccccc3c21 (stereo unspecified)	CHT block -7.6 (no result: KCC2 mod) | CHT block conf 46% | HEK293 CHT ctr 2.6
Cc1ccc(Nc2c(-c3ccccc3)nc3cnccn23)cc1	none
O=C(NC1CCCCC1)N1CCN(c2ccc([N+](=O)[O-])cc2)CC1	none (no result: Rad51 HR inh, KCC2 mod)
Nc1ncnc2c1ncn2C1OC(C(=O)NC2CC2)C(O)C1O (stereo unspecified)	CHT block -5.1 (no result: Rad51 HR inh, KCC2 mod) | CHT block conf 44% | HEK293 CHT ctr inactive
Cc1ccc(S(=O)(=O)Oc2ccc(/C=C3/C(=N)N4C(=NC3=O)SN=C4S(C)(=O)=O)cc2)cc1	CHT block -6.1 (no result: Rad51 HR inh, KCC2 mod) | CHT block conf 48% | HEK293 CHT ctr inactive
CC1=C/C(=N\OS(=O)(=O)c2ccccc2)C(C)=CC1=O	CHT block -6 | CHT block conf 50% | HEK293 CHT ctr inactive
Cc1cccc(OCC(=O)Nc2nc3ccc([N+](=O)[O-])cc3s2)c1	none
CCCC[N+](CC#Cc1ccccc1)(CCCC)CCCS(=O)(=O)[O-]	none
COc1ccccc1OCCCOc1c(C)cc(C)cc1Br	none (no result: Rad51 HR inh)
